Experimental data reported in ChEMBL document CHEMBL4152204, “Discovery of N-hydroxy-3-alkoxybenzamides as direct acid sphingomyelinase inhibitors using a ligand-based pharmacophore model” (Eur J Med Chem, 2018).
Calls of active or inactive are those of the source. The calls are words filed in the database; no cut-off is given here.

Assays:
[1] = biological target: T1, Sphingomyelin phosphodiesterase 2 (Homo sapiens) (UniProt O60906); assay: Inhibition of neutral sphingomyelinase (unknown origin) assessed as reduction in NBD-ceramide release at 100 uM by TLC based fluorescence assay
T1 sequence (whole entry): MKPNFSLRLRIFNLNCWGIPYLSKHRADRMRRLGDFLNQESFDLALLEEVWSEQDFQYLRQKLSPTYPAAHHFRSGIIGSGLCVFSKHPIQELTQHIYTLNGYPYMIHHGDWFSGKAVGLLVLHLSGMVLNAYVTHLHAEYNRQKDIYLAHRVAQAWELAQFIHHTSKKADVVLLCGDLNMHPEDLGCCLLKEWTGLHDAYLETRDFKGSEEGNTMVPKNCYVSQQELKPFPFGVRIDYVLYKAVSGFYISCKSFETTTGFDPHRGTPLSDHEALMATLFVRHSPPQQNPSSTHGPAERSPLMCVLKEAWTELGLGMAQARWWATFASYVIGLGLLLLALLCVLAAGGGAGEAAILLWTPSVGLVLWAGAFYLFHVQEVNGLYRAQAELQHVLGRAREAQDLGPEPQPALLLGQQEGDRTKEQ

[2] = biological target: T2, Sphingomyelin phosphodiesterase (Mus musculus) (UniProt Q04519); assay: Inhibition of acid sphingomyelinase in mouse NIH/3T3 cells assessed as ceramide levels at 10 uM after 20 hrs by LC-MS/MS analysis relative to control; format: cell-based
T2 sequence (whole entry): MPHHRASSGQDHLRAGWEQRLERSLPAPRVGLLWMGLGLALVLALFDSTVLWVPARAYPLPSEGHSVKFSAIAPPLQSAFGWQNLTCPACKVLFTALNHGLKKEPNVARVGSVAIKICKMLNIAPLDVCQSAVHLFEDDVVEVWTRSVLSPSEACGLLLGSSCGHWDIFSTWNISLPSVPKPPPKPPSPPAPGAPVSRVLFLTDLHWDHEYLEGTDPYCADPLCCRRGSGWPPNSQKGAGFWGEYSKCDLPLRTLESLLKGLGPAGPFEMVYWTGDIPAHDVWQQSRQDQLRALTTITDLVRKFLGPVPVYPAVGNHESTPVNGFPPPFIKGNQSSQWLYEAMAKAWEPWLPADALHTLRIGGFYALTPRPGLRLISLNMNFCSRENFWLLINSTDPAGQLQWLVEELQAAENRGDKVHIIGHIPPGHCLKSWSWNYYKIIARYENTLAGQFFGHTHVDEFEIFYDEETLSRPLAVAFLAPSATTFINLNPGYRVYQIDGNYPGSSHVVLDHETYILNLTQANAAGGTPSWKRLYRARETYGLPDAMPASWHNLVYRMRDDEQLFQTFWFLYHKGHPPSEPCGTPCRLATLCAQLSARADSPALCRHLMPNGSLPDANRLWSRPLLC
Summary of the method: (§1)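 NIH3T3 cells in DMEM with 10% FBS, 37 °C, 5% CO₂; at 90% confluence given fresh medium plus inhibitor (5, 10, 20 µM) for 20 h; total ceramides and sphingomyelin quantified by LC-MS-MS versus untreated control; mean ± SD of three independent experiments, Student's t-test.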

[3] = biological target: T2, Sphingomyelin phosphodiesterase (Mus musculus); assay: Inhibition of acid sphingomyelinase in mouse NIH/3T3 cells assessed as increase in […] level at 20 uM after 20 hrs by LC-MS/MS analysis relative to control; format: cell-based; design: scale not given: the % may be the effect or the level left; summary of the method: as §1
NIH3T3 [4] = assay: Cytoprotective activity against UV-induced apoptosis in mouse NIH/3T3 cells assessed as viable cells at 10 uM preincubated for 20 hrs followed by UV irradiation for 5 mins and measured after 24 hrs by flow cytometric analysis (reference value: 12.6%); format: functional; settings: NIH3T3, light or radiation study, read-out: Activity
NIH3T3 [5] = assay: Cytoprotective activity against UV-induced apoptosis in mouse NIH/3T3 cells assessed as early apoptotic cells at 10 uM preincubated for 20 hrs followed by UV irradiation for 5 mins and measured after 24 hrs by flow cytometric analysis (reference value: 79.5%); format: functional
NIH3T3 [6] = assay: Cytoprotective activity against UV-induced apoptosis in mouse NIH/3T3 cells assessed as late apoptotic cells at 10 uM preincubated for 20 hrs followed by UV irradiation for 5 mins and measured after 24 hrs by flow cytometric analysis (reference value: 6.4%); format: functional
NIH3T3 [7] = assay: Cytoprotective activity against UV-induced apoptosis in mouse NIH/3T3 cells assessed as necrotic cells at 10 uM preincubated for 20 hrs followed by UV irradiation for 5 mins and measured after 24 hrs by flow cytometric analysis (reference value: 1.5%); format: functional
NIH3T3 [8] = assay: Cytoprotective activity against UV-induced apoptosis in mouse NIH/3T3 cells assessed as early apoptotic cells at 20 uM preincubated for 20 hrs followed by UV irradiation for 5 mins and measured after 24 hrs by flow cytometric analysis (reference value: 79.5%); format: functional
NIH3T3 [9] = assay: Cytoprotective activity against UV-induced apoptosis in mouse NIH/3T3 cells assessed as necrotic cells at 20 uM preincubated for 20 hrs followed by UV irradiation for 5 mins and measured after 24 hrs by flow cytometric analysis (reference value: 1.5%); format: functional
NIH3T3 [10] = assay: Cytoprotective activity against UV-induced apoptosis in mouse NIH/3T3 cells assessed as late apoptotic cells at 40 uM preincubated for 20 hrs followed by UV irradiation for 5 mins and measured after 24 hrs by flow cytometric analysis (reference value: 6.4%); format: functional
NIH3T3 [11] = assay: Cytoprotective activity against UV-induced apoptosis in mouse NIH/3T3 cells assessed as viable cells at 60 uM preincubated for 20 hrs followed by UV irradiation for 5 mins and measured after 24 hrs by flow cytometric analysis (reference value: 12.6%); format: functional; settings: NIH3T3, light or radiation study, read-out: Activity
NIH3T3 [12] = assay: Cytoprotective activity against UV-induced apoptosis in mouse NIH/3T3 cells assessed as early apoptotic cells at 60 uM preincubated for 20 hrs followed by UV irradiation for 5 mins and measured after 24 hrs by flow cytometric analysis (reference value: 79.5%); format: functional
NIH3T3 [13] = assay: Cytoprotective activity against UV-induced apoptosis in mouse NIH/3T3 cells assessed as necrotic cells at 60 uM preincubated for 20 hrs followed by UV irradiation for 5 mins and measured after 24 hrs by flow cytometric analysis (reference value: 1.5%); format: functional
NIH3T3 [14] = assay: Inhibition of LPS-induced IL-8 production in mouse NIH/3T3 cells preincubated for 20 hrs followed by LPS-stimulation and measured after 6 hrs by ELISA; format: functional, cell-based
Summary of the method: (§2)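 NIH3T3 cells (DMEM, 10% FBS) seeded at 2*10⁵ per well overnight, inhibitor 20 h, then LPS to 50 ng/mL for a further 6 h; IL-6 or IL-8 measured by ELISA; compared with LPS-only and control groups.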

NIH3T3 [15] = assay: Inhibition of LPS-induced IL-8 production in mouse NIH/3T3 cells at 2.5 uM preincubated for 20 hrs followed by LPS-stimulation and measured after 6 hrs by ELISA; format: functional, cell-based; summary of the method: as §2

Which results are given for CCCCCCCCCCOc1cc(C(=O)NO)ccc1OC?
inhibition [1]: inactive; inhibition [2]: 37%; Activity [3]: 37.5%; viability at 10 µM (NIH3T3 [4]): 46.9%; Activity (NIH3T3 [5]): 42.1%; Activity (NIH3T3 [6]): 11%; Activity (NIH3T3 [7]): 0%; Activity (NIH3T3 [8]): 36.8%; Activity (NIH3T3 [9]): 0.2%; Activity (NIH3T3 [10]): 7.9%; viability at 60 µM (NIH3T3 [11]): 36.2%; Activity (NIH3T3 [12]): 55.7%; Activity (NIH3T3 [13]): 0.6%; inhibition (NIH3T3 [14]): Dose-dependent effect; inhibition (NIH3T3 [15]): inactive
